These results are taken from the array DNA melting data of Ke et al. (doi:10.1101/2024.01.08.574731).

Data set [1] in a line: folding enthalpy; higher = less favourable; fluorescence melt of hairpins on a sequencing array, two-state fit. The conditions noted are these: sodium 0.088 M. Summed up: (§1)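 To match UV melts, fitted temperatures were raised by 9.35 °C. These fits were bootstrapped two-state models that gave melting temperature and folding enthalpy, combined by inverse variance over four replicates. The input was normalised Cy3 fluorescence of library hairpins with annealed Cy3 and quencher oligos on a sequenced MiSeq flow cell, imaged in 50 mM Na-HEPES pH 8.0, 25 mM NaCl in 2.5 °C steps up to 60 °C.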

Data set [2] is described as follows: melting temperature; fluorescence melt of hairpins on a sequencing array, two-state fit, raised by 9.35 °C to match UV melts. To be noted: sodium 0.088 M. In short, it runs like this: as §1

On to GAGTGGAAACACTC (((((....))))), for which the folding enthalpy in data set [1] was -29.6 kcal/mol. Also, the Tm in data set [2] came out at 51 °C.
The matching figures for GAGTGGACGAAAGTCCTC (((..(((....)))))): -9.72 kcal/mol and 36 °C.
The matching figures for GAGTGGCCGAAAGGCCTC (((..(((....)))))): -6.93 kcal/mol and 38.3 °C.
Regarding GAGTGGCGAAAGCCCTC (((.(((....)))))), in data set [1], the folding enthalpy was -16.4 kcal/mol. The Tm in data set [2] worked out at 51.3 °C.
The matching figures for GAGTGGGGAAACCCATTC ((.((((....)))).)): -27.2 kcal/mol and 42.5 °C.
On to GAGTGGGGAAACTCACTC (((((.(....).))))), for which, in data set [1], the folding enthalpy is -40.9 kcal/mol. The Tm in data set [2] came out at 49.2 °C.
On the same counts, the results for GAGTGGGGAAACTCGCTC (((.(.(....).).))) are -29.6 kcal/mol and 40.4 °C.
The matching figures for GAGTGTGAAAACACTC ((((((....)))))): -35 kcal/mol and 60.9 °C.
On the same counts, the results for GAGTGTGGAAACACGCTC (((.(((....))).))) are -26.9 kcal/mol and 54.5 °C.
Turning to GAGTGTGGAAACGCACTC (((((.(....).))))), in data set [1], the folding enthalpy is -42.1 kcal/mol. Moreover, the Tm in data set [2] is 52.8 °C.
On the same counts, the results for GAGTTGCCGAAAGGCCTC (((..(((....)))))) are -9.97 kcal/mol and 34.9 °C.
On the same counts, the results for GAGTTGCGAAAGCACCTC (((.(((....))).))) are -26.3 kcal/mol and 47 °C.
On the same counts, the results for GAGTTGCGAAAGCACTC (((.(((....)))))) are -21.7 kcal/mol and 53.9 °C.
As for GAGTTGGAAACAACTC ((((((....)))))), the folding enthalpy in data set [1] was -34.6 kcal/mol. Moreover, the Tm in data set [2] is 57.3 °C.
For the sequence GAGTTGGGAAACCAACCC (.(((((....))))).), in data set [1], the folding enthalpy was -13.8 kcal/mol. Also, in data set [2], the Tm is 40.5 °C.
The matching figures for GAGTTGGGAAACCAACTC (((((((....))))))): -39.4 kcal/mol and 62 °C.
The matching figures for GAGTTGGGAAACTGACTC ((((..(....)..)))): -26.7 kcal/mol and 34.4 °C.
On the same counts, the results for GAGTTTGGAAACAAGCTC (((.(((....))).))) are -34.8 kcal/mol and 44.5 °C.
As for GATAAACGAAAGTTATC (((.(((....)))))), in data set [1], the folding enthalpy was -15.1 kcal/mol. In addition, in data set [2], the Tm stood at 33.9 °C.
On to GATAAACGAAAGTTCATC (((.(((....))).))), for which, in data set [1], the folding enthalpy is -27.3 kcal/mol. In addition, the Tm in data set [2] worked out at 29.2 °C.
The matching figures for GATAACCGAAAGGTCATC (((.(((....))).))): -21.3 kcal/mol and 37.2 °C.
With GATAACGAAAGTTATATC ((((((....)))..))), in data set [1], the folding enthalpy is -16 kcal/mol. Further, the Tm in data set [2] is 38.9 °C.
The matching figures for GATAACGGAAACGTTACC (.(((((....))))).): -16.5 kcal/mol and 34 °C.
The matching figures for GATAATGGAAACGTTATC (((((.(....).))))): -29.4 kcal/mol and 34.6 °C.
Consider GATACACCGAAAGGTATC (((..(((....)))))), for which, in data set [1], the folding enthalpy is -13.2 kcal/mol. Further, the Tm in data set [2] was determined as 30.3 °C.
Turning to GATACACGAAAGTGAATC (((.(((....))).))), the folding enthalpy in data set [1] was -22.1 kcal/mol. In data set [2], the Tm came to 45.2 °C.
Take GATACACGAAAGTGGATC (((.(((....))).))): in data set [1], the folding enthalpy was -37.4 kcal/mol. The Tm in data set [2] is 56.6 °C.
As to GATACAGGAAACCGTATC (((((.(....).))))), the folding enthalpy in data set [1] is -29.6 kcal/mol. Further, in data set [2], the Tm is 36.5 °C.
The matching figures for GATACCCGAAAGGGAATC (((.(((....))).))): -23.9 kcal/mol and 48 °C.
The matching figures for GATACCGAAAGGTCTATC ((((((....)))..))): -5.86 kcal/mol and 19.6 °C.
The matching figures for GATACCGAAAGGTGCATC ((((((....)))..))): -9.69 kcal/mol and 27.4 °C.
Turning to GATACCGAAAGGTTATC ((((((....))).))), the folding enthalpy in data set [1] was -17.7 kcal/mol. For the same sequence, the Tm in data set [2] came to 37.6 °C.
On the same counts, the results for GATACCGGAAACGATATC ((((.((....)).)))) are -25.8 kcal/mol and 34.8 °C.
On the same counts, the results for GATACGGGAAACCATATC ((((.((....)).)))) are -19.3 kcal/mol and 28.2 °C.
GATACGGGAAACCGTATC (((((((....))))))): the folding enthalpy in data set [1] was -35.8 kcal/mol. In addition, the Tm in data set [2] is 59.4 °C.
Turning to GATAGAGCGAAAGCTATC (((..(((....)))))), the folding enthalpy in data set [1] was -13 kcal/mol. Besides, the Tm in data set [2] is 32.3 °C.
On the same counts, the results for GATAGCCCGAAAGGGATC (((..(((....)))))) are -8.63 kcal/mol and 32.6 °C.
